The source made the active and inactive calls. The calls are words filed in the database; no cut-off is given here.
Key:
Prolyl endopeptidase FAP = target: T1, Prolyl endopeptidase FAP (Homo sapiens, UniProt Q12884); assay: Prodrug activation assessed as recombinant human FAP-alpha mediated (S)-((3S,5R,8R,9S,10S,11S,13R,14S,17R)-11,14-dihydroxy-10,13-dimethyl-12-oxo-17-(2-oxo-2H-pyran-5-yl)hexadecahydro-1H-cyclopenta[a]phenanthren-3-yl) 2-amino-3-(1H-indol-3-yl)propanoate formation at 40 umol/L after 6 hrs in presence of FAP-alpha inhibitor talabostat by UPLC-MS/MS analysis; details: 40 µM
T1 sequence (Q12884 whole entry): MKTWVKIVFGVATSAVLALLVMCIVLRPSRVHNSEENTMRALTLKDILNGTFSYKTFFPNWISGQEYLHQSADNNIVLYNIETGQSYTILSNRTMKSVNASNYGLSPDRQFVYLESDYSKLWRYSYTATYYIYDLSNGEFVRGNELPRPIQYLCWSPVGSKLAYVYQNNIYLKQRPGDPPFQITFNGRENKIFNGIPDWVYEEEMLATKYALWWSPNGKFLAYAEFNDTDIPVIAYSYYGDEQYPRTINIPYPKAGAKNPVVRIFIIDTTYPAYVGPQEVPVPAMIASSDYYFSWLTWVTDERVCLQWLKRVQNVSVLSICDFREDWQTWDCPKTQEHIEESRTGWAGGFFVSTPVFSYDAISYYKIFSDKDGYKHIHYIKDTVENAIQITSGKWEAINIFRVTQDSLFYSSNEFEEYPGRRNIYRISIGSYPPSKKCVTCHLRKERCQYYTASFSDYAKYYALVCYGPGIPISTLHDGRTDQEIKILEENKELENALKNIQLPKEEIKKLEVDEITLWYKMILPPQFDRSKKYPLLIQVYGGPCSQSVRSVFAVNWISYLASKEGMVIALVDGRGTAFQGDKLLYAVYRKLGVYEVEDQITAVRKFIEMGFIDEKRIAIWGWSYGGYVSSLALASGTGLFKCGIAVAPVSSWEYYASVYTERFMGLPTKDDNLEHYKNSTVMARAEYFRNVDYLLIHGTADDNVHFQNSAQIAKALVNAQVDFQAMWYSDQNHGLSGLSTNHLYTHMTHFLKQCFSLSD
Procedure, shortened: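 Prodrug at 40 μmol/L incubated with rhFAPα at 0.45 μg/mL in 0.2 mL buffer at 37 °C for 6 h, with bufalin at 2 μmol/L as internal standard. Stopped with acetonitrile and spun at 18 000g for 15 min. Released active form measured by UPLC-MS/MS via peak-area ratio against a standard curve of 0.625–40 μmol/L.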

Mus musculus [1] = assay: Toxicity in BALB/C nude mouse xenografted with human MDA-MB-231 cells assessed as histopathologic change in lungh at 12 umol/kg, iv administered starting on day 5 measured after day 22 by hematoxylin-eosin staining-based assay; format: organism-based; details: in vivo
Procedure, shortened: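 Tissues from dosed xenograft mice fixed for 24 h and paraffin-embedded. Sections of 5 μm, H&E stained; heart, liver, spleen, lung, kidney and femur examined by a pathologist blind to treatment.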

Mus musculus [2] = assay: Toxicity in BALB/C nude mouse xenografted with human MDA-MB-231 cells assessed as body weight change at 12 umol/kg, iv administered starting on day 5 measured after day 22; format: organism-based; details: in vivo
Mus musculus [3] = assay: Toxicity in BALB/C nude mouse xenografted with human MDA-MB-231 cells assessed as abnormal behavioral at 12 umol/kg, iv administered starting on day 5 measured after day 22; format: organism-based; details: in vivo
MCF7 = assay: Antiproliferative activity against FAP-alpha deficient human MCF7 cells incubated for 48 hrs by MTT assay; format: functional, cell-based; details: MCF7, 48 h
Procedure, shortened: (§1)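 Cells grown in DMEM with 10% FBS and 1% penicillin-streptomycin at 37 °C, 5% CO2; 10% heat-inactivated FBS used during cytotoxicity testing to exclude serum FAP activity. Viability read by MTT; IC50 as mean ± SEM of at least three independent experiments. Transfected lines were made from MDA-MB-231 with human FAPα plasmid or empty pCMV6-Entry vector and checked by Western blot at 48 h.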

MDA-MB-231 [4] = assay: Antiproliferative activity against FAP-alpha deficient human MDA-MB-231 cells incubated for 48 hrs by MTT assay; format: functional, cell-based; details: MDA-MB-231, 48 h; procedure, shortened: as §1
MDA-MB-231 [5] = assay: Antitumor activity against human MDA-MB-231 cells xenografted in BALB/C nude mouse assessed as tumor weight at 12 umol/kg, iv administered starting on day 5 measured after day 22 (reference value: 0.67 +/- 0.14 g); format: functional
Procedure, shortened: (§2)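 Female BALB/C mice inoculated subcutaneously in the back with 1 × 10^7 MDA-MB-231 cells in Matrigel–PBS (1:1). From day 5, daily iv dosing in 5% Solutol-HS15 vehicle, with a vehicle control group. Tumours measured by caliper every 2 days (v = 0.5 × a × b²); tumour weight as mean ± SEM, n = 6, one-way ANOVA with Tukey's test.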

MDA-MB-231 [6] = assay: Antiproliferative activity against human MDA-MB-231 cells transfected with human FAP-alpha incubated for 48 hrs by MTT assay; format: functional, cell-based; details: MDA-MB-231, 48 h; procedure, shortened: as §1
Mus musculus [7] = assay: Cardiotoxicity in BALB/C nude mouse xenografted with human MDA-MB-231 cells assessed as change in interventricular septal systole dimension at 12 umol/kg, iv administered starting on day 5 measured after day 22 by echocardiography; format: toxicity, organism-based; details: in vivo
Procedure, shortened: (§3)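 Same MDA-MB-231 xenograft mice, given daily iv doses in 5% HS15 from day 5. After 22 days of dosing, transthoracic echocardiography with a 21 MHz transducer under 1.5% isoflurane, supine. M-mode images taken from the parasternal short-axis view at the papillary muscle; IVSd, IVSs, LVIDd and LVIDs derived, n = 6.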

Mus musculus [8] = assay: Cardiotoxicity in BALB/C nude mouse xenografted with human MDA-MB-231 cells assessed as change in left ventricular internal diastole dimension at 12 umol/kg, iv administered starting on day 5 measured after day 22 by echocardiography; format: toxicity, organism-based; details: in vivo; procedure, shortened: as §3
[9] = Acute toxicity in iv dosed Kunming mouse measured less than 4 hrs post dose; format: organism-based; details: in vivo
Procedure, shortened: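 Kunming mice (22.0−28.0 g), half male and half female, 10 groups of n = 10. Single iv dose on day 1 across five levels per compound (prodrug 29.98–50.00 μmol/kg; arenobufagin 4.50–8.00 μmol/kg). Watched continuously for 8 h for abnormal behaviour and deaths, then intermittently for 2 weeks, and sacrificed day 14. LD50 by Bliss method.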

Mus musculus [10] = assay: Cardiotoxicity in BALB/C nude mouse xenografted with human MDA-MB-231 cells assessed as change in LDH level at 12 umol/kg, iv administered starting on day 5 measured after day 22; format: toxicity, organism-based; details: in vivo
Procedure, shortened: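 Serum from xenograft mice given daily iv doses in 5% HS15: blood taken by cardiac puncture before sacrifice and spun at 3000 rpm for 20 min at 4 °C. D-LDH activity measured with a colorimetric kit. Mean ± SEM, n = 6; one-way ANOVA with Tukey's test against the 5% HS15 control.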

Mus musculus [11] = assay: Acute toxicity in Kunming mouse assessed as mortality at 12 umol/kg, iv after 8 hrs post dose; format: organism-based; details: in vivo
[12] = Safety index, ratio of test compound LD50 to arenobufagin LD50 for Kunming mouse; format: ADME; details: in vivo
Procedure, shortened: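 LD50 from single-dose iv acute toxicity in Kunming mice (five dose levels per compound, n = 10 per group, 14-day observation), calculated by Bliss method; ratio taken against arenobufagin LD50.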

MDA-MB-231 [13] = assay: Antitumor activity against human MDA-MB-231 cells xenografted in BALB/C nude mouse assessed as decrease in tumor weight at 4 umol/kg, iv administered starting on day 5 measured after day 22; format: functional, organism-based; procedure, shortened: as §2

Structure (SMILES): C[C@]12CC[C@H](OC(=O)[C@H](Cc3c[nH]c4ccccc34)NC(=O)[C@@H]3CCCN3C(=O)CNC(=O)OCc3ccccc3)C[C@H]1CC[C@@H]1[C@@H]2[C@H](O)C(=O)[C@]2(C)[C@@H](c3ccc(=O)oc3)CC[C@]12O
- Drug metabolism (Prolyl endopeptidase FAP): Metabolite_Notdetected
- Activity (Mus musculus [1]): Non-Toxic
- Activity (Mus musculus [2]): Non-Toxic
- Activity (Mus musculus [3]): Non-Toxic
- IC50 (MCF7): 11.6 nM
- IC50 (MDA-MB-231 [4]): 27 nM
- Activity (MDA-MB-231 [5]): 0.43 g
- IC50 (MDA-MB-231 [6]): 11.7 nM
- Activity (Mus musculus [7]): Non-Toxic
- Activity (Mus musculus [8]): Non-Toxic
- LD50 at 4 h [9]: 44 µmol/kg
- Activity (Mus musculus [10]): Non-Toxic
- Activity (Mus musculus [11]): Non-Toxic
- selectivity ratio [12]: 6.5
- Activity (MDA-MB-231 [13]): Active

From ChEMBL document CHEMBL4038302, “Fibroblast Activation Protein α Activated Tripeptide Bufadienolide Antitumor Prodrug with Reduced Cardiotoxicity” (J Med Chem, 2017)
